Measured values as given in ChEMBL document CHEMBL4689842, “EUbOPEN Chemogenomics Library wave 1” (2021).
Values joined by “and” are separate entries in the source; they are usually repeats but may differ in a detail not shown here. Equal values may be shown once.

System: U2OS
Experiment: Multiplex assay against U2OS
Type: toxicity, cell-based
Settings: human
Summary of the method: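 Values for tubulin, mitochondrial-mass and membrane-permeability phenotypes are per cents of cells with healthy nuclei. These cells were identified by CellPathfinder machine-learning gating of live cells that had been stained at seeding with Hoechst33342, BioTracker Green Microtubule Cytoskeleton Dye, MitoTracker Red and Annexin V Alexa Fluor 680 and imaged on a CQ1 microscope at 37°C and 5% CO2 after compound addition. The gating first set Hoechst high-intensity objects apart from normal cells, then split normal cells into healthy, pyknosed or fragmented nuclei, and pyknosed cells into mitotic or apoptotic.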

[1] = 12 h, 10 µM, compound concentration 10 uM, replicate 1
[2] = 12 h, 10 µM, compound concentration 10 uM, replicate 2
[3] = 24 h, 10 µM, compound concentration 10 uM, replicate 1
[4] = 24 h, 10 µM, compound concentration 10 uM, replicate 2
[5] = 12 h, 1 µM, compound concentration 1 uM, replicate 1
[6] = 12 h, 1 µM, compound concentration 1 uM, replicate 2
[7] = 24 h, 1 µM, compound concentration 1 uM, replicate 1
[8] = 24 h, 1 µM, compound concentration 1 uM, replicate 2
[9] = 48 h, 10 µM, compound concentration 10 uM, replicate 1
[10] = 48 h, 10 µM, compound concentration 10 uM, replicate 2

Cc1sc2c(c1C)C(c1ccc(Cl)cc1)=N[C@@H](CC(=O)OC(C)(C)C)c1nnc(C)n1-2
Population Apoptotic (%) [1]: 41% and 34% | Population Fragmented Nuclei (%) [1]: 12% | Population Healthy Nuclei (%) [1]: 67% and 58% | Population Hoechst High Intensity Objects (%) [1]: 5% and 6% | Population Membrane Permeable-Phenotype (%) [1]: 21% and 12% | Population Mitochondria Different-Phenotype (%) [1]: 17% and 22% | Population Mitotic Cells (%) [1]: 58% and 65% | Population Normal (%) [1]: 94% and 93% | Population Pyknosed Nuclei (%) [1]: 19% and 20% | Population Tubulin-Different-Phenotype (%) [1]: 17% and 24% | Total Cell Count [1]: 1986 | Population Apoptotic (%) [2]: 28% and 14% | Population Fragmented Nuclei (%) [2]: 29% and 21% | Population Healthy Nuclei (%) [2]: 55% and 62% | Population Hoechst High Intensity Objects (%) [2]: 13% and 12% | Population Membrane Permeable-Phenotype (%) [2]: 14% | Population Mitochondria Different-Phenotype (%) [2]: 28% and 33% | Population Mitotic Cells (%) [2]: 71% and 85% | Population Normal (%) [2]: 86% and 87% | Population Pyknosed Nuclei (%) [2]: 15% and 16% | Population Tubulin-Different-Phenotype (%) [2]: 36% and 27% | Population Apoptotic (%) [3]: 88% | Population Fragmented Nuclei (%) [3]: 16% and 20% | Population Healthy Nuclei (%) [3]: 58% | Population Hoechst High Intensity Objects (%) [3]: 5% and 6% | Population Membrane Permeable-Phenotype (%) [3]: 27% and 23% | Population Mitochondria Different-Phenotype (%) [3]: 19% and 29% | Population Mitotic Cells (%) [3]: 12% | Population Normal (%) [3]: 94% and 93% | Population Pyknosed Nuclei (%) [3]: 24% and 20% | Population Tubulin-Different-Phenotype (%) [3]: 30% and 40% | Population Apoptotic (%) [4]: 76% and 64% | Population Fragmented Nuclei (%) [4]: 30% and 25% | Population Healthy Nuclei (%) [4]: 53% and 52% | Population Hoechst High Intensity Objects (%) [4]: 11% and 12% | Population Membrane Permeable-Phenotype (%) [4]: 20% and 18% | Population Mitochondria Different-Phenotype (%) [4]: 30% and 23% | Population Mitotic Cells (%) [4]: 23% and 35% | Population Normal (%) [4]: 88% | Population Pyknosed Nuclei (%) [4]: 15% and 22% | Population Tubulin-Different-Phenotype (%) [4]: 52% and 34%

CN1C(=O)c2sccc2N(C)c2nc(Nc3ccc(S(N)(=O)=O)cc3)ncc21
Population Apoptotic (%) [1]: 30% and 31% | Population Fragmented Nuclei (%) [1]: 5% and 4% | Population Healthy Nuclei (%) [1]: 88% and 84% | Population Hoechst High Intensity Objects (%) [1]: 1% | Population Membrane Permeable-Phenotype (%) [1]: 14% and 7% | Population Mitochondria Different-Phenotype (%) [1]: 17% and 22% | Population Mitotic Cells (%) [1]: 70% and 68% | Population Normal (%) [1]: 98% | Population Pyknosed Nuclei (%) [1]: 5% and 10% | Population Tubulin-Different-Phenotype (%) [1]: 15% and 31% | Total Cell Count [1]: 144 and 172 | Population Fragmented Nuclei (%) [2]: 6% and 13% | Population Healthy Nuclei (%) [2]: 83% and 78% | Population Hoechst High Intensity Objects (%) [2]: 8% and 19% | Population Membrane Permeable-Phenotype (%) [2]: 19% and 8% | Population Mitochondria Different-Phenotype (%) [2]: 36% and 35% | Population Mitotic Cells (%) [2]: 90% and 66% | Population Normal (%) [2]: 91% and 80% | Population Pyknosed Nuclei (%) [2]: 9% and 7% | Population Tubulin-Different-Phenotype (%) [2]: 18% and 21% | Total Cell Count [2]: 94 and 98 | Population Apoptotic (%) [3]: 28% and 42% | Population Fragmented Nuclei (%) [3]: 4% and 6% | Population Healthy Nuclei (%) [3]: 92% and 84% | Population Hoechst High Intensity Objects (%) [3]: 0% and 1% | Population Membrane Permeable-Phenotype (%) [3]: 7% and 6% | Population Mitochondria Different-Phenotype (%) [3]: 15% and 44% | Population Mitotic Cells (%) [3]: 71% and 57% | Population Normal (%) [3]: 99% and 98% | Population Pyknosed Nuclei (%) [3]: 2% and 9% | Population Tubulin-Different-Phenotype (%) [3]: 42% | Total Cell Count [3]: 142 and 237 | Population Fragmented Nuclei (%) [4]: 9% and 12% | Population Healthy Nuclei (%) [4]: 80% | Population Hoechst High Intensity Objects (%) [4]: 8% and 12% | Population Membrane Permeable-Phenotype (%) [4]: 11% | Population Mitochondria Different-Phenotype (%) [4]: 57% and 27% | Population Mitotic Cells (%) [4]: 63% and 100% | Population Normal (%) [4]: 91% and 87% | Population Pyknosed Nuclei (%) [4]: 10% and 3% | Population Tubulin-Different-Phenotype (%) [4]: 17% and 40% | Total Cell Count [4]: 112 and 90

COc1cc2nccc(Oc3ccc(NC(=O)Nc4cc(C)on4)c(Cl)c3)c2cc1OC.O
Population Apoptotic (%) [5]: 50% and 42% | Population Fragmented Nuclei (%) [5]: 7% and 3% | Population Healthy Nuclei (%) [5]: 86% and 89% | Population Membrane Permeable-Phenotype (%) [5]: 26% | Population Mitotic Cells (%) [5]: 50% and 57% | Population Normal (%) [5]: 95% and 98% | Population Pyknosed Nuclei (%) [5]: 6% and 7% | Total Cell Count [5]: 193 and 192 | Population Apoptotic (%) [6]: 0% | Population Fragmented Nuclei (%) [6]: 10% and 8% | Population Healthy Nuclei (%) [6]: 77% and 91% | Population Hoechst High Intensity Objects (%) [6]: 6% and 14% | Population Membrane Permeable-Phenotype (%) [6]: 25% and 19% | Population Mitochondria Different-Phenotype (%) [6]: 61% and 24% | Population Mitotic Cells (%) [6]: 0% | Population Normal (%) [6]: 93% and 85% | Population Pyknosed Nuclei (%) [6]: 12% and 0% | Population Tubulin-Different-Phenotype (%) [6]: 19% | Total Cell Count [6]: 132 and 71 | Population Apoptotic (%) [1]: 70% | Population Fragmented Nuclei (%) [1]: 16% | Population Healthy Nuclei (%) [1]: 57% | Population Hoechst High Intensity Objects (%) [1]: 11% | Population Membrane Permeable-Phenotype (%) [1]: 25% | Population Mitochondria Different-Phenotype (%) [1]: 96% | Population Mitotic Cells (%) [1]: 30% | Population Normal (%) [1]: 88% | Population Pyknosed Nuclei (%) [1]: 25% | Population Tubulin-Different-Phenotype (%) [1]: 100% | Total Cell Count [1]: 152 | Population Apoptotic (%) [2]: 71% | Population Fragmented Nuclei (%) [2]: 11% | Population Healthy Nuclei (%) [2]: 75% | Population Hoechst High Intensity Objects (%) [2]: 3% | Population Membrane Permeable-Phenotype (%) [2]: 36% | Population Mitochondria Different-Phenotype (%) [2]: 97% | Population Mitotic Cells (%) [2]: 28% | Population Normal (%) [2]: 96% | Population Pyknosed Nuclei (%) [2]: 12% | Population Tubulin-Different-Phenotype (%) [2]: 97% | Total Cell Count [2]: 58 | Population Apoptotic (%) [7]: 73% and 33% | Population Healthy Nuclei (%) [7]: 62% and 92% | Population Membrane Permeable-Phenotype (%) [7]: 42% and 15% | Population Mitotic Cells (%) [7]: 26% and 66% | Population Normal (%) [7]: 95% and 98% | Total Cell Count [7]: 272 and 251 | Population Apoptotic (%) [8]: 83% and 100% | Population Fragmented Nuclei (%) [8]: 17% and 9% | Population Healthy Nuclei (%) [8]: 58% and 89% | Population Hoechst High Intensity Objects (%) [8]: 15% and 9% | Population Membrane Permeable-Phenotype (%) [8]: 47% and 17% | Population Mitotic Cells (%) [8]: 16% and 0% | Population Normal (%) [8]: 84% and 90% | Population Pyknosed Nuclei (%) [8]: 24% and 0% | Total Cell Count [8]: 159 and 78 | Population Apoptotic (%) [3]: 82% | Population Fragmented Nuclei (%) [3]: 28% | Population Healthy Nuclei (%) [3]: 42% | Population Hoechst High Intensity Objects (%) [3]: 8% | Population Membrane Permeable-Phenotype (%) [3]: 61% | Population Mitochondria Different-Phenotype (%) [3]: 98% | Population Mitotic Cells (%) [3]: 17% | Population Normal (%) [3]: 91% | Population Pyknosed Nuclei (%) [3]: 29% | Population Tubulin-Different-Phenotype (%) [3]: 100% | Total Cell Count [3]: 142 | Population Apoptotic (%) [4]: 92% | Population Fragmented Nuclei (%) [4]: 16% | Population Healthy Nuclei (%) [4]: 60% | Population Hoechst High Intensity Objects (%) [4]: 3% | Population Membrane Permeable-Phenotype (%) [4]: 67% | Population Mitochondria Different-Phenotype (%) [4]: 100% | Population Mitotic Cells (%) [4]: 7% | Population Normal (%) [4]: 96% | Population Pyknosed Nuclei (%) [4]: 23% | Population Tubulin-Different-Phenotype (%) [4]: 97% | Total Cell Count [4]: 58 | Population Apoptotic (%) [9]: 91% | Population Fragmented Nuclei (%) [9]: 41% | Population Healthy Nuclei (%) [9]: 15% | Population Hoechst High Intensity Objects (%) [9]: 13% | Population Membrane Permeable-Phenotype (%) [9]: 86% | Population Mitochondria Different-Phenotype (%) [9]: 100% | Population Mitotic Cells (%) [9]: 8% | Population Normal (%) [9]: 86% | Population Pyknosed Nuclei (%) [9]: 42% | Population Tubulin-Different-Phenotype (%) [9]: 100% | Total Cell Count [9]: 153 | Population Apoptotic (%) [10]: 87% | Population Fragmented Nuclei (%) [10]: 13% | Population Healthy Nuclei (%) [10]: 67% | Population Hoechst High Intensity Objects (%) [10]: 15% | Population Membrane Permeable-Phenotype (%) [10]: 96% | Population Mitotic Cells (%) [10]: 12% | Population Normal (%) [10]: 84% | Population Pyknosed Nuclei (%) [10]: 18% | Total Cell Count [10]: 62

Cn1cncc1[C@@](O)(COc1ccc(C#N)cc1-c1ccc(OC(F)(F)F)cc1)c1ccc(C#N)cc1 [A-108]
Population Apoptotic (%) [1]: 38% and 53% | Population Healthy Nuclei (%) [1]: 70% and 84% | Population Hoechst High Intensity Objects (%) [1]: 3% | Population Membrane Permeable-Phenotype (%) [1]: 31% and 17% | Population Mitochondria Different-Phenotype (%) [1]: 42% and 25% | Population Mitotic Cells (%) [1]: 61% and 46% | Population Normal (%) [1]: 96% | Population Pyknosed Nuclei (%) [1]: 17% and 11% | Total Cell Count [1]: 188 and 136 | Population Apoptotic (%) [2]: 43% and 50% | Population Healthy Nuclei (%) [2]: 60% and 90% | Population Hoechst High Intensity Objects (%) [2]: 19% and 8% | Population Mitochondria Different-Phenotype (%) [2]: 63% and 21% | Population Mitotic Cells (%) [2]: 56% and 50% | Population Normal (%) [2]: 80% and 91% | Total Cell Count [2]: 101 and 164 | Population Fragmented Nuclei (%) [3]: 8% and 3% | Population Healthy Nuclei (%) [3]: 74% and 86% | Population Hoechst High Intensity Objects (%) [3]: 2% and 4% | Population Membrane Permeable-Phenotype (%) [3]: 29% and 11% | Population Mitochondria Different-Phenotype (%) [3]: 37% and 20% | Population Mitotic Cells (%) [3]: 28% and 77% | Population Normal (%) [3]: 97% and 95% | Population Pyknosed Nuclei (%) [3]: 17% and 10% | Total Cell Count [3]: 190 and 184 | Population Apoptotic (%) [4]: 80% and 45% | Population Fragmented Nuclei (%) [4]: 18% | Population Healthy Nuclei (%) [4]: 55% and 85% | Population Hoechst High Intensity Objects (%) [4]: 7% | Population Mitochondria Different-Phenotype (%) [4]: 75% and 28% | Population Mitotic Cells (%) [4]: 19% and 54% | Population Normal (%) [4]: 92% | Population Tubulin-Different-Phenotype (%) [4]: 73% and 25% | Total Cell Count [4]: 88 and 199
